N-glyco inh = N-linked glycosylation inhibition. D54 ERlucT glycosylation luciferase reporter, 24 h; percent of 100 nM tunicamycin response. reporter increase, % at 12.5 µM. 360,000 compounds, 0.23% hits;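 active = mean luciferase reporter signal, scaled so untreated is 0 and the glycosylation-blocking control 100, at or above a set limit in every replicate; inconclusive = mean reaches the limit but not every replicate does; inactive = mean below the limit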;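 note: luciferase carries N-glycosylation sites so blocking glycosylation raises the light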
GC-B act = GC-B (human) receptor activation | activation, % at 10 µM | HEK293-GC-B cells, CNP EC30, cGMP TR-FRET; 0% at EC30 CNP, 100% saturating CNP | P20594 | 370,000 compounds, 0.11% hits;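 active = activation at 10 µM reaching about 35% in either raw or pattern-adjusted values, limit read from the data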
Target sequence (P20594 whole entry, looked up): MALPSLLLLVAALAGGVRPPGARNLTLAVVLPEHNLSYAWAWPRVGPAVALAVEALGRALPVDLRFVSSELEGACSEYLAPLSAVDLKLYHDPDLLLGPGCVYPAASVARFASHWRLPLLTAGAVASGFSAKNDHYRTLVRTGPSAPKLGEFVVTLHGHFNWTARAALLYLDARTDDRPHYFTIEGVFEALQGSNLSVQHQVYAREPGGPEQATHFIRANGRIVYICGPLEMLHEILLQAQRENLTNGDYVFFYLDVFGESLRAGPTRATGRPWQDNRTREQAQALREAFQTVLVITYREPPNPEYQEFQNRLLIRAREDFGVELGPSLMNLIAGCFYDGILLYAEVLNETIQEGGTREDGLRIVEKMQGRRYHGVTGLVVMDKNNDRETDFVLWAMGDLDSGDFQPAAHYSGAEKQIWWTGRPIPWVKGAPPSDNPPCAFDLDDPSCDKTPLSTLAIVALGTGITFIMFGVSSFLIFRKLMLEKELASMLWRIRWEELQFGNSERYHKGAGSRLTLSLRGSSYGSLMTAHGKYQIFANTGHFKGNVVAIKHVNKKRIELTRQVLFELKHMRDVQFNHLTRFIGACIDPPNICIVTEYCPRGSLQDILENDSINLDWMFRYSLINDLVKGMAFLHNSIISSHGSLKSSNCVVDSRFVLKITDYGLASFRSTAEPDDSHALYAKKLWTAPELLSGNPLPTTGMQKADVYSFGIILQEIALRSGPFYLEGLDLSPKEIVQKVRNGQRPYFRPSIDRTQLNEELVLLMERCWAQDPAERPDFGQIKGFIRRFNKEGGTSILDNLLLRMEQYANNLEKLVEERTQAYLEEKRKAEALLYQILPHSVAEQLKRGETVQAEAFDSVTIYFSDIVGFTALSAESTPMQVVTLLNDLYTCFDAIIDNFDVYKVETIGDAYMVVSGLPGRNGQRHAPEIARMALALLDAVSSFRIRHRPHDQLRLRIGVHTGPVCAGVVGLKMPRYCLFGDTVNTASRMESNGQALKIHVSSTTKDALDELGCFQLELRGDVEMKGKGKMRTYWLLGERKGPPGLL
CaV13 ICDI inh = Primary screen for inhibitors of IQ motif and Ca2+-dependent inactivation inhibitor domain binding in CACNA1D, Förster resonance energy transfer in living cells, …; HEK cells, CFP/YFP FRET ICDI-IQ, plate reader, 10 min; percent FRET-ratio fall versus neutral wells; inhibition, % at 12.3 µM; 340,000 compounds, 0.098% hits; AID 743397;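 active = mean replicate inhibition of at least 30% and at least 1% of replicates passing that level; inconclusive = only one of the two criteria is met; inactive = neither criterion is met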
XiGFP reactiv = reactivates the inactive X chromosome in mouse fibroblasts; XiGFP mouse fibroblasts, % GFP-positive cells imaging, 3 d; cells co-treated with 5-aza-dC sensitizer; scaled so ellipticine positive control = 100%; AID 743238; activation, % at 7.58 µM; 360,000 compounds, 0.055% hits;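 active = mean normalized replicate activation at least 10% and every replicate at or above 10%; inconclusive = only one of the two criteria met; inactive = mean below 10% and not all replicates reach 10%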
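Schedule: 3 d treatment, 15 min room-temperature fixation; system: 68-5-11 XiGFP fibroblast line; buffer or medium: DMEM plus 5-aza-dC sensitizer; control set: ellipticine 6 µM positive control; compound: one concentration, pinned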
GC-A act = GC-A (human) enzyme activation; P16066; HEK293 GC-A cells, cGMP TR-FRET, EC30 ANP; 0% at EC30 ANP, 100% saturating ANP; activation, % at 10 µM; 370,000 compounds, 0.14% hits; AID 1671463; in the data active = activation above about 40%
Vif inh = HIV Vif inhibition; HEK293T cells, Vif self-association by quenched fluorescence, imaging, 24 h; 340,000 compounds, 0.35% hits; inhibition, % at 7.49 µM; AID 602346; in the data active = inhibition above about 50%, passing the limit was not always enough; inconclusive = no clear call, values can overlap the other calls; inactive = below about 31%
Of the large screens only hits and unclear results are named; the others gave an inactive call. This is a sample that favours compounds with a hit; in the whole collection about 0.7% have one here.

O=c1oc2cc(O)ccc2cc1-c1nc2c(s1)CCc1ccccc1-2	XiGFP reactiv 95
Cc1ccccc1-c1ccc([C@H]2[C@@H](CO)N3CCCCN(Cc4cccnc4)C[C@H]23)cc1	none (no result: N-glyco inh, GC-B act, CaV13 ICDI inh, GC-A act, Vif inh)
CCOC(=O)C1=CN(CC2CCCO2)C=C(C(=O)OCC)C1c1ccccc1C(F)(F)F (stereo not drawn)	CaV13 ICDI inh 76
CN(C)c1ccc(/C=C2\SC(N3CCCCC3)=NC2=O)cc1	Vif inh 196
CNc1cc(NS(=O)(=O)c2ccc(N)cc2)nc(NC)n1	Vif inh 53.2
Cc1[nH]c2ccccc2c1C1(O)C(=O)N(C(C)C)c2ccccc21 (stereo not drawn)	Vif inh 57 (no result: XiGFP reactiv)
O=C(Nc1ccc(Cl)cc1)N[C@@H]1CC[C@H](CCNC(=O)c2cc(Cl)cc(Cl)c2)O[C@@H]1CO	none (no result: N-glyco inh, GC-B act, CaV13 ICDI inh, GC-A act, Vif inh)
CCc1cc(=O)oc2cc(OC(C)C(=O)NCc3ccccn3)ccc12 (stereo not drawn)	Vif inh 58
Cc1nnc(N/N=C/c2ccccc2C(F)(F)F)n1N	none
CCN(CC)CCn1c2ccccc2c2nc3ccccc3nc21	N-glyco inh 129.0
Cc1ccc(S(=O)(=O)Nc2ccc3c(c2)C(=O)N([C@H](C)CO)C[C@H](C)[C@H](CN(C)S(=O)(=O)c2ccc(C)cc2)OCCCC[C@H](C)O3)cc1	none (no result: N-glyco inh, GC-B act, CaV13 ICDI inh, GC-A act, Vif inh)
O=C(Cc1ccc(Cl)cc1)NC1CC1	Vif inh 71
O=C(C[C@@H]1C=C[C@H](NS(=O)(=O)c2cccc(F)c2)[C@@H](CO)O1)N1CCCCC1	none (no result: N-glyco inh, GC-B act, CaV13 ICDI inh, GC-A act, Vif inh)
O=[N+]([O-])c1c(Nc2ccccc2O)cc(Cl)c2nonc12	GC-B act 42
C[C@H]1CN([C@@H](C)CO)C(=O)c2cc(/C=C/c3ccccc3)cnc2O[C@@H]1CN(C)C(=O)CN1CCOCC1	none (no result: N-glyco inh, GC-B act, CaV13 ICDI inh, GC-A act, Vif inh)
CCCc1cn(CC[C@H]2CC[C@@H](NC(=O)C3CCC3)[C@H](CO)O2)nn1	none (no result: N-glyco inh, GC-B act, CaV13 ICDI inh, GC-A act, Vif inh)
Cc1ccc(NC(=O)Cn2c(O)c(N=NC(N)=O)c3ccccc32)cc1	none
CCCNC(=O)C[C@@H]1CC[C@@H]2[C@H](COC[C@H](O)CN2C(=O)C2CCOCC2)O1	none (no result: N-glyco inh, GC-B act, CaV13 ICDI inh, GC-A act, Vif inh)
Cc1ccc(S(=O)(=O)NC2=C(N3CCN(Cc4ccccc4)CC3)C(=O)c3ccccc3C2=O)cc1	N-glyco inh 65
CCC(=O)Nc1ccc2c(c1)OC[C@@H](C)N(C(=O)NC1CCCCC1)C[C@@H](C)[C@H](OC)CN(C)C2=O	none (no result: N-glyco inh, GC-B act, CaV13 ICDI inh, GC-A act, Vif inh)
CCOC(=O)c1c(NC(=O)CCC(=O)N2CCOCC2)sc2c1CC(C)(C)OC2	Vif inh 55 (no result: CaV13 ICDI inh, XiGFP reactiv)
Cc1noc(C)c1S(=O)(=O)Nc1ccc2c(c1)C(=O)N([C@@H](C)CO)C[C@H](C)[C@@H](CN(C)C(=O)Nc1ccccc1)OCCCC[C@H](C)O2	none (no result: N-glyco inh, GC-B act, CaV13 ICDI inh, GC-A act, Vif inh)
COc1ccc(-c2[nH]ncc2N=Nc2cc(C)cc(C)c2)cc1	GC-B act 55
CC(=O)Nc1ccc(Nc2c3c4c(cccc4n(C)c2=O)C(=O)c2ccccc2-3)cc1	GC-B act 38
CCOc1ccc(NC(N)=O)cc1	Vif inh 65 (no result: XiGFP reactiv)
c1csc(-c2nc3nc4ccccc4nc3n2Cc2ccc3c(c2)OCO3)c1	GC-B act 37.8 (no result: XiGFP reactiv)
CC(CCC(=O)O)C1CCC2C3CCC4C[C@H](O)CCC4(C)C3CC(=O)C12C (stereo partly drawn)	Vif inh 52.6
Cc1cc(NC(=O)c2cncc(Br)c2)ccc1NC(=O)c1cc2ccccc2o1	Vif inh 104 (no result: CaV13 ICDI inh)
O=C(O)c1cc(NN=Nc2ccc(Br)cc2)cc([N+](=O)[O-])c1	GC-A act 43
COc1cc(NCCCNC(C)C)c2nccc(C)c2c1	Vif inh 67
CCN(CC)CCSc1nc2c([nH]1)c(=S)n(C)c(=O)n2C	none
COc1cc(/C=N/NC(=O)c2cc(-c3c(C)nn(-c4ccccc4)c3C)n[nH]2)ccc1O	N-glyco inh 54
Oc1[nH]c(N=C2N=c3ccccc3=N2)c2ccccc12	N-glyco inh 117
C[C@H]1CN([C@@H](C)CO)C(=O)c2cccc(NC(=O)C3CCOCC3)c2O[C@@H]1CN(C)Cc1ccc2c(c1)OCO2	none (no result: N-glyco inh, GC-B act, CaV13 ICDI inh, GC-A act, Vif inh)
O=C1Cc2c([nH]c3ccc([N+](=O)[O-])cc23)-c2ccccc2N1	N-glyco inh 88.3
CO[C@@H]1CN(C)C(=O)c2cc(NC(=O)c3cnccn3)ccc2OC[C@@H](C)N(C(C)=O)C[C@@H]1C	none (no result: N-glyco inh, GC-B act, CaV13 ICDI inh, GC-A act, Vif inh)
C[C@H](CO)N1C[C@H](C)[C@H](CN(C)Cc2cccc(F)c2)Oc2cc(C#CC3CC3)ccc2S1(=O)=O	none (no result: N-glyco inh, GC-B act, CaV13 ICDI inh, GC-A act, Vif inh)
CC(NC(=O)/C(C#N)=C/c1ccco1)c1ccccc1 (stereo not drawn)	none
CCN1CCN(c2cc(C)c3cc(NC(=O)CCC(=O)Nc4ccc(OC)c(OC)c4)ccc3n2)CC1	none (no result: Vif inh)
C[C@@H]1CN([C@H](C)CO)C(=O)c2cc(NC(=O)Nc3ccc(C(F)(F)F)cc3)ccc2O[C@@H](C)CCCCO[C@@H]1CN(C)Cc1ccccc1	none (no result: N-glyco inh, GC-B act, CaV13 ICDI inh, GC-A act, Vif inh)
Cc1cccc(NCCC(=O)c2ccc(Br)cc2)c1	none (no result: XiGFP reactiv)
Cc1cc(N2CCN(C)CC2)nc2ccc(NC(=S)NCCCN3CCc4ccccc4C3)cc12	none
CCN(CC)C(=O)c1sc2nc(-c3cccs3)cc(-c3ccc(Cl)cc3)c2c1N	Vif inh inconclusive (no result: CaV13 ICDI inh, XiGFP reactiv)
CC1CN(S(=O)(=O)c2cccc(C(=O)NCCCn3ccnc3)c2)CC(C)O1 (stereo not drawn)	none (no result: XiGFP reactiv)
O=C(C[C@H]1C=C[C@@H](NC(=O)CN2CCOCC2)[C@H](CO)O1)NCc1cccc(F)c1	none (no result: N-glyco inh, GC-B act, CaV13 ICDI inh, GC-A act, Vif inh)
COc1ccc(OC)c(C2C3CN(C(C)C)CC=C3C(C#N)=C(N)C2(C#N)C#N)c1 (stereo not drawn)	Vif inh 95 (no result: XiGFP reactiv)
CC(=O)N(C)C[C@H]1Oc2cc(C#Cc3ccncc3)ccc2S(=O)(=O)N([C@H](C)CO)C[C@@H]1C	none (no result: N-glyco inh, GC-B act, CaV13 ICDI inh, GC-A act, Vif inh)
C[C@@H]1CN([C@H](C)CO)C(=O)c2c(c3ccccc3n2C)-c2ccccc2CO[C@@H]1CN(C)C(=O)Nc1cccc(Cl)c1Cl	none (no result: N-glyco inh, GC-B act, CaV13 ICDI inh, GC-A act, Vif inh)
Cc1nnc2ccc(-c3ccc(NS(=O)(=O)c4ccc(Cl)s4)cc3)nn12	Vif inh 93
CCOC(=O)C1=C(O)/C(=C/c2ccc(-c3ccccc3C(=O)O)o2)SC1=Nc1ccc(C)cc1	none
O=C(CCN1CCOCC1)NNC(=S)NC(=O)c1ccccc1	Vif inh 69
[O-]/[N+](=C/c1ccccc1)c1ccccc1	CaV13 ICDI inh 45
COCC(=O)N1C[C@@H](C)[C@@H](OC)CN(C)C(=O)c2ccc(NC(=O)c3ccccc3)cc2OC[C@@H]1C	none (no result: N-glyco inh, GC-B act, CaV13 ICDI inh, GC-A act, Vif inh)
COc1cc(CNc2ccc3[nH]c(=O)[nH]c3c2)ccc1OCc1ccccc1F	GC-B act 43, Vif inh inconclusive

Screening results deposited in PubChem by several laboratories.
